Results as given in ChEMBL document CHEMBL1134956, “Relating the structure, activity, and physical properties of ultrashort-acting benzodiazepine receptor agonists” (Bioorg Med Chem Lett, 2002).
In brackets after ≈: the same amount, converted by molar mass.

How the values were obtained:
Rattus norvegicus [1] = assay: Compound was tested for its total (rat) loss-of-righting reflex LORR recovery time at a dose of 25 mg/kg; format: functional, organism-based; set-up: dose 25 mg/kg; unit not given here
Summary of the method: (§1)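 Rat loss-of-righting-reflex test, after the method of ref 14. The compound is given as a bolus injection in 50% PEG/25% EtOH/25% saline. Initial and total recovery times are recorded in min.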

[2] = Binding affinity against rat benzodiazepine (BZD) receptor
Rattus norvegicus [3] = assay: Compound was tested for its initial (rat) loss-of-righting reflex LORR recovery time at a dose of 25 mg/kg; format: functional, organism-based; set-up: dose 25 mg/kg; unit not given here; summary of the method: as §1
[4] = Aqueous solubility at pH 3 was determined; format: physicochemical
Summary of the method: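 Solubility of a saturated sample at pH 3, read by visual inspection or UV assay. The pH 3 value was cross-checked against solubility at other pH values and spectrophotometric pKa values.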

[5] = Selectivity by the ratio of binding affinity of acid to the binding affinity of its ester
Rattus norvegicus [6] = assay: Compound was tested for its total (rat) loss-of-righting reflex LORR recovery time at a dose of 50 mg/kg; format: functional, organism-based; set-up: dose 50 mg/kg; summary of the method: as §1
Rattus norvegicus [7] = assay: Compound was tested for its initial (rat) loss-of-righting reflex LORR recovery time at a dose of 50 mg/kg; format: functional, organism-based; set-up: dose 50 mg/kg; summary of the method: as §1
Rattus norvegicus [8] = assay: Compound was tested for its initial (rat) loss-of-righting reflex LORR recovery time at a dose of 30 mg/kg; format: functional, organism-based; set-up: dose 30 mg/kg; summary of the method: as §1
Rattus norvegicus [9] = assay: Compound was tested for its total (rat) loss-of-righting reflex LORR recovery time at a dose of 30 mg/kg; format: functional, organism-based; set-up: dose 30 mg/kg

| SMILES | Recovery time (Rattus norvegicus [1]) | Ki [2] | Recovery time (Rattus norvegicus [3]) | solubility [4] | Selectivity [5] | also measured |
| --- | --- | --- | --- | --- | --- | --- |
| COC(=O)CC[C@@H]1N=C(c2ccccn2)c2cc(Cl)ccc2-n2cc(C)nc21 | 15 | 60 nM | 13 | 2000 µg/mL (≈ 5.07 mM) | 156 |  |
| COC(=O)CC[C@@H]1N=C(c2ccccc2F)c2cc(Cl)ccc2-n2ccnc21 | 23 | 7 nM | 17 |  | 64 |  |
| COC(=O)CC[C@H]1N=C(c2ccccc2F)c2cc(Cl)ccc2-n2c1cnc2C |  | 3570 nM |  |  | 28 |  |
| COC(=O)CC[C@@H]1N=C(c2ccccc2F)c2cc(Cl)ccc2N=C1NCc1ccccc1 |  | 875 nM |  |  |  |  |
| CNC1=Nc2ccc(Cl)cc2C(c2ccccc2F)=N[C@H]1CCC(=O)OC | 22 | 96 nM | 15 | 13000 µg/mL (≈ 33.5 mM) | 156 |  |
| COC(=O)CC[C@@H]1N=C(c2ccccc2F)c2cc(Cl)ccc2-n2c1cnc2C | 24 | 11 nM | 20 |  | 226 |  |
| CCNC1=Nc2ccc(Cl)cc2C(c2ccccc2F)=N[C@H]1CCC(=O)OC |  | 146 nM |  |  |  |  |
| COC(=O)CC[C@@H]1N=C(c2ccccc2F)c2cc(Cl)ccc2N=C1NCc1ccncc1 |  | 1230 nM |  |  |  |  |
| COC(=O)CC[C@@H]1N=C(c2ccccn2)c2cc(Cl)ccc2-n2c(C)cnc21 | 11 | 98 nM | 9 | 13000 µg/mL (≈ 32.9 mM) | 147 |  |
| COC(=O)CC[C@@H]1N=C(c2ccccc2F)c2cc(Cl)ccc2N=C1NCC(C)C |  | 1010 nM |  |  |  |  |
| COC(=O)CC[C@@H]1N=C(c2ccccn2)c2cc(Cl)ccc2NC1=O |  | 139 nM |  | 1000 µg/mL (≈ 2.79 mM) | 46 | Recovery time (Rattus norvegicus [6]): 16 mg/kg; Recovery time (Rattus norvegicus [7]): 9 mg/kg |
| COC(=O)CC[C@@H]1N=C(c2ccccc2F)c2cc(Cl)ccc2NC1=O | 24 | 7 nM | 9 | < 3000 µg/mL | 984 |  |
| COC(=O)CC[C@@H]1N=C(c2ccccc2F)c2cc(Cl)ccc2-n2c(C)cnc21 | 33 | 8 nM | 23 | < 1000 µg/mL | 74 |  |
| CNC1=Nc2ccc(Cl)cc2C(c2ccccc2)=[N+]([O-])C1 [CHLORDIAZEPOXIDE] |  | 438 nM |  |  |  |  |
| COC(=O)CC[C@@H]1N=C(c2ccccc2F)c2cc(Cl)ccc2N=C1NCCc1c[nH]cn1 |  | 208 nM |  |  |  |  |
| COC(=O)CC[C@@H]1N=C(c2ccccc2F)c2cc(Cl)ccc2-n2cc(C)nc21 | 21 | 7 nM | 6 |  | 156 |  |
| Cc1ncc2n1-c1ccc(Cl)cc1C(c1ccccc1F)=NC2 [MIDAZOLAM] |  | 2 nM |  | ≥ 8000 µg/mL |  | Recovery time (Rattus norvegicus [8]): 23 mg/kg; Recovery time (Rattus norvegicus [9]): 121 mg/kg |
| COC(=O)CC[C@@H]1N=C(c2ccccc2F)c2cc(Cl)ccc2N=C1NCCc1ccncc1 |  | 792 nM |  |  |  |  |
| COC(=O)CC[C@@H]1N=C(c2ccccn2)c2cc(Cl)ccc2-n2c1nc(C)c2C |  | 130 nM |  |  | 40 |  |
| COC(=O)CC[C@@H]1N=C(c2ccccc2F)c2cc(Cl)ccc2N=C1NCCO |  | 303 nM |  |  |  |  |
| COC(=O)CC[C@@H]1N=C(c2ccccn2)c2cc(Cl)ccc2-n2ccnc21 | 10 | 79 nM | 7 |  | 176 |  |
